Data taken from ChEMBL document CHEMBL1125826, “Synthesis and biological activity of 5-amino- and 5-hydroxyquinolones, and the overwhelming influence of the remote N1-substituent in determining the structure-activity relationship” (1991).
In brackets after ≈: the same amount, converted by molar mass.

Key:
Type in all cases: functional
Klebsiella pneumoniae = assay: Antibacterial activity was determined against gram negative organism, Klebsiella pneumoniae MGH-2; details: Klebsiella pneumoniae; read-out: MIC
Method in brief: (§1)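 MIC (µg/mL) by standard microtitration against a panel of 10 Gram-positive and Gram-negative organisms; values averaged from multiple experiments.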

Staphylococcus aureus [1] = assay: Antibacterial activity was determined against gram positive organism, Staphylococcus aureus UC76; method in brief: as §1
Streptococcus pyogenes [2] = assay: The in vivo potency was determined in female charles river CD-1 mice infected with Streptococcus pyogenes after sc administration; details: Streptococcus pyogenes, sc; read-out: PD50
Method in brief: (§2)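 Acute lethal systemic infection in female CD-1 mice, 16 mice per route; single subcutaneous dose given at the time of challenge; median protective dose (PD50, mg/kg) determined.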

Enterobacter cloacae = assay: Antibacterial activity was determined against gram negative organism, Enterobacter cloacae MA2646; details: Enterobacter cloacae; read-out: MIC
Pseudomonas aeruginosa = assay: Antibacterial activity was determined against gram negative organism, Pseudomonas aeruginosa UI-18; details: Pseudomonas aeruginosa; read-out: MIC; method in brief: as §1
Escherichia coli [3] = assay: The in vivo potency was determined in female charles river CD-1 mice infected with Escherichia coli after sc administration; details: Escherichia coli, sc; read-out: PD50; method in brief: as §2
Bacteria [4] = assay: MIC ratio measured as the mean MICs of gram-negative bacteria
Method in brief: (§3)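 Geometric mean of the microtitration MICs (µg/mL) over the Gram-negative organisms, and separately over the Gram-positive organisms, of the 10-strain panel; individual MICs averaged from multiple experiments.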

Escherichia coli [5] = assay: Antibacterial activity was determined against gram negative organism, Escherichia coli vogel; details: Escherichia coli; read-out: MIC; method in brief: as §1
Escherichia coli [6] = assay: The in vivo potency was determined in female charles river CD-1 mice infected with Escherichia coli after peroral administration; details: Escherichia coli, po; read-out: PD50
Method in brief: (§4)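 Acute lethal systemic infection in female CD-1 mice, 16 mice per route; single dose given orally by gavage at the time of challenge; median protective dose (PD50, mg/kg) determined.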

Bacteria [7] = assay: Antibacterial activity was determined against gram negative organism, Providencia rettgeri. M1771; details: Bacteria; read-out: MIC; method in brief: as §1
Streptococcus pyogenes [8] = assay: The in vivo potency was determined in female charles river CD-1 mice infected with Streptococcus pyogenes after peroral administration; details: Streptococcus pyogenes, po; read-out: PD50; method in brief: as §4
Enterococcus faecalis = assay: Antibacterial activity was determined against gram positive organism, Streptococcus faecalis MGH-2; details: Enterococcus faecalis; read-out: MIC; method in brief: as §1
[9] = target: DNA gyrase (Escherichia coli) (UniProt P0AES6+P0AES4); assay: Minimum inhibitory concentration against Escherichia coli DNA-gyrase in supercoiling assay
Bacteria [10] = assay: MIC ratio measured as the mean MICs of gram-positive bacteria; method in brief: as §3
Streptococcus pyogenes [11] = assay: Antibacterial activity was determined against gram positive organism, Streptococcus pyogenes C203; details: Streptococcus pyogenes; read-out: MIC; method in brief: as §1
Staphylococcus aureus [12] = assay: Antibacterial activity was determined against gram positive organism, Staphylococcus aureus H228; details: Staphylococcus aureus; read-out: MIC; method in brief: as §1
Streptococcus pneumoniae = assay: Antibacterial activity was determined against gram positive organism, Streptococcus pneumoniae SV-1; details: Streptococcus pneumoniae; read-out: MIC; method in brief: as §1
[13] = Staphylococcus aureus, read-out: MIC

Row | Compound | MIC (Klebsiella pneumoniae) [µg/mL] | MIC (Staphylococcus aureus [1]; [13]) [µg/mL] | ED50 (Streptococcus pyogenes [2]) [mg/kg] | MIC (Enterobacter cloacae) [µg/mL] | MIC (Pseudomonas aeruginosa) [µg/mL] | ED50 (Escherichia coli [3]) [mg/kg] | Geometric mean MIC over Gram-negative bacteria (µg/mL) (Bacteria [4]) | MIC (Escherichia coli [5]) [µg/mL] | ED50 (Escherichia coli [6]) [mg/kg] | MIC (Bacteria [7]) [µg/mL] | ED50 (Streptococcus pyogenes [8]) [mg/kg] | MIC (Enterococcus faecalis) [µg/mL] | MIC [9] [µg/mL] | Geometric mean MIC over Gram-positive bacteria (µg/mL) (Bacteria [10]) | MIC (Streptococcus pyogenes [11]) [µg/mL] | MIC (Staphylococcus aureus [12]) [µg/mL] | MIC (Streptococcus pneumoniae) [µg/mL] | MIC (Staphylococcus aureus [1]) [µg/mL]
1 | CC1CN(c2cc3c(cc2F)c(=O)c(C(=O)O)cn3C2CC2)CC(C)N1 (stereo not given) | 0.05 (≈ 0.139 µM) | 0.05 (≈ 0.139 µM) | 12 | 0.025 (≈ 0.0696 µM) | 0.4 (≈ 1.11 µM) | 0.4 | 0.076 | 0.025 (≈ 0.0696 µM) | 0.7 | 0.2 (≈ 0.556 µM) | 15 | 0.2 (≈ 0.556 µM) | 1 (≈ 2.78 µM) | 0.15 | 0.2 (≈ 0.556 µM) | 0.2 (≈ 0.556 µM) | 0.2 (≈ 0.556 µM) | –
2 | CC1CN(c2cc3c(c(N)c2F)c(=O)c(C(=O)O)cn3C2CC2)CCN1 (stereo not given) | 0.025 (≈ 0.0694 µM) | 0.05 (≈ 0.139 µM) | 21 | 0.025 (≈ 0.0694 µM) | 0.4 (≈ 1.11 µM) | 0.4 | 0.058 | 0.013 (≈ 0.0361 µM) | 2 | 0.1 (≈ 0.277 µM) | 66 | 0.2 (≈ 0.555 µM) | 0.5 (≈ 1.39 µM) | 0.13 | 0.2 (≈ 0.555 µM) | 0.2 (≈ 0.555 µM) | 0.1 (≈ 0.277 µM) | –
3 | CC1CN(c2cc3c(cc2F)c(=O)c(C(=O)O)cn3C2CC2)CCN1 (stereo not given) | 0.05 (≈ 0.145 µM) | 0.1 (≈ 0.29 µM) | 12 | 0.025 (≈ 0.0724 µM) | 0.4 (≈ 1.16 µM) | 0.4 | 0.066 | 0.025 (≈ 0.0724 µM) | 1 | 0.1 (≈ 0.29 µM) | 39 | 0.4 (≈ 1.16 µM) | 0.5 (≈ 1.45 µM) | 0.23 | 0.2 (≈ 0.579 µM) | 0.4 (≈ 1.16 µM) | 0.2 (≈ 0.579 µM) | –
4 | Nc1c(F)c(N2CCNCC2)c(Cl)c2c1c(=O)c(C(=O)O)cn2C1CC1 | 0.05 (≈ 0.131 µM) | 0.025 (≈ 0.0657 µM) | 10 | 0.025 (≈ 0.0657 µM) | 0.8 (≈ 2.1 µM) | 0.5 | 0.076 | 0.025 (≈ 0.0657 µM) | 2 | 0.1 (≈ 0.263 µM) | 26 | 0.1 (≈ 0.263 µM) | 1 (≈ 2.63 µM) | 0.087 | 0.2 (≈ 0.525 µM) | 0.1 (≈ 0.263 µM) | 0.1 (≈ 0.263 µM) | –
5 | Nc1c(F)c(N2CCC(N)C2)cc2c1c(=O)c(C(=O)O)cn2C1CC1 (stereo not given) | 0.025 (≈ 0.0722 µM) | 0.025 (≈ 0.0722 µM) | 6 | 0.013 (≈ 0.0375 µM) | 0.4 (≈ 1.15 µM) | 0.7 | 0.038 | 0.013 (≈ 0.0375 µM) | 8 | 0.05 (≈ 0.144 µM) | 110 | 0.05 (≈ 0.144 µM) | 2 (≈ 5.77 µM) | 0.044 | 0.05 (≈ 0.144 µM) | 0.1 (≈ 0.289 µM) | 0.025 (≈ 0.0722 µM) | –
6 | CCNCC1CCN(c2c(F)c(N)c3c(=O)c(C(=O)O)cn(C4CC4)c3c2Cl)C1 (stereo not given) | 0.4 (≈ 0.946 µM) | – | 4 | 0.2 (≈ 0.473 µM) | 1.6 (≈ 3.78 µM) | 3 | – | 0.1 (≈ 0.236 µM) | 32 | 0.8 (≈ 1.89 µM) | 31 | 0.1 (≈ 0.236 µM) | 1 (≈ 2.36 µM) | – | 0.025 (≈ 0.0591 µM) | 0.1 (≈ 0.236 µM) | 0.025 (≈ 0.0591 µM) | 0.025 (≈ 0.0591 µM)
7 | CCNCC1CCN(c2cc3c(cc2F)c(=O)c(C(=O)O)cn3C2CC2)C1 (stereo not given) | 0.2 (≈ 0.536 µM) | 0.013 (≈ 0.0348 µM) | – | 0.4 (≈ 1.07 µM) | 1.6 (≈ 4.28 µM) | 2 | 0.46 | 0.2 (≈ 0.536 µM) | 35 | 0.8 (≈ 2.14 µM) | – | 0.2 (≈ 0.536 µM) | 1 (≈ 2.68 µM) | 0.1 | 0.05 (≈ 0.134 µM) | 0.4 (≈ 1.07 µM) | 0.2 (≈ 0.536 µM) | –
